# Assay results: ChEMBL document CHEMBL1140988 (Eur J Med Chem, 2008)
# What was measured:
# Cannabinoid receptor 2 [1] = biological target: T1, Cannabinoid receptor 2 (Homo sapiens, UniProt P34972); assay: Displacement of [3H]WIN-55212-2 from human CB2 receptor expressed in CHO cells at 10 uM; format: cell-based
# How it was run: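 Human CB2 expressed in CHO cell membranes, competitive binding run by an outside contract lab. [3H]-WIN 55212-2 at 0.8 nM was displaced by test compound at 10 μM. Specific binding is total minus non-specific, the latter measured with excess unlabelled ligand. Reported as % displacement of control specific binding, n = 2.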
# Cannabinoid receptor 1 [2] = biological target: T2, Cannabinoid receptor 1 (Homo sapiens, UniProt P21554); assay: Displacement of [3H]CP-55940 from human CB1 receptor expressed in CHO cells at 10 uM; format: cell-based
# T2 sequence (P21554 whole entry): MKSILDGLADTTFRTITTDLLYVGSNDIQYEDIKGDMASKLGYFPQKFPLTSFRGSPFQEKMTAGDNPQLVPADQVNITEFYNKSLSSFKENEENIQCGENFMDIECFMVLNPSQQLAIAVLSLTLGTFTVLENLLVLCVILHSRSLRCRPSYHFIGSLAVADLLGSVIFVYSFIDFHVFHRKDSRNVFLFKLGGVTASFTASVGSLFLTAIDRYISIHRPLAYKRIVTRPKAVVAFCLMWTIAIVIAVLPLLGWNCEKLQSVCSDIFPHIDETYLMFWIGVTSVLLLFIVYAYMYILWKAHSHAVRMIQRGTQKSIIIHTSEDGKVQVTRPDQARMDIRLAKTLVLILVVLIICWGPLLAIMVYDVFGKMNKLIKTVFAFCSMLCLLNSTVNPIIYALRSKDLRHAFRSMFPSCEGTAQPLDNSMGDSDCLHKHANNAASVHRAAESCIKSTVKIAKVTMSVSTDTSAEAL
# How it was run: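 Competitive binding on membranes of CHO cells expressing human CB1, run by an outside contract lab. Radioligand was [3H]-CP 55940 at 0.5 nM and test compound was at 10 μM. Non-specific binding was set with an excess of unlabelled ligand. Values are % of control specific binding (displacement), n = 2.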
# Cannabinoid receptor 2 [3] = biological target: T1, Cannabinoid receptor 2; assay: Displacement of [3H]WIN-55212-2 from human CB2 receptor expressed in CHO cells; format: cell-based
# How it was run: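 Non-specific binding was defined with excess unlabelled ligand. Ki was derived from IC50 by the Cheng-Prusoff equation, Ki = IC50/(1 + L/KD), using radioligand concentration and KD.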
# Cannabinoid receptor 1 [4] = biological target: T2, Cannabinoid receptor 1; assay: biochemical; format: cell-based, CHO
# T1 sequence (P34972 whole entry): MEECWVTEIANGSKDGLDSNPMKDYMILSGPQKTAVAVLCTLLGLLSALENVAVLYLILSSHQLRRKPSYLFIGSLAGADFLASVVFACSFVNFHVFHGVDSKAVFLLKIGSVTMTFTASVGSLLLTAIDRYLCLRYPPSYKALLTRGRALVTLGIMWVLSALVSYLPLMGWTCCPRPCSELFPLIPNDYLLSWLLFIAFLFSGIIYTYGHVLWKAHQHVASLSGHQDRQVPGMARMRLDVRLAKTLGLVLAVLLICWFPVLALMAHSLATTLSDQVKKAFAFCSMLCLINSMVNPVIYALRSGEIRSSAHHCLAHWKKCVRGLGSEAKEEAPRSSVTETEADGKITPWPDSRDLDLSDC
Compound,Activity (Cannabinoid receptor 2 [1]),Activity (Cannabinoid receptor 1 [2]),Ki (Cannabinoid receptor 2 [3]),Ki (Cannabinoid receptor 1 [4])
O=C(NC12CC3CC(CC(C3)C1)C2)c1cnn(-c2ccc(Cl)cc2Cl)c1-c1ccc(I)cc1,44%,76%,–,–
O=C(NC1CCCCCCC1)c1cnn(-c2ccc(Cl)cc2Cl)c1-c1ccc(Cl)cc1,44%,84%,–,–
O=C(NC1CCCCCC1)c1cnn(-c2ccc(Cl)cc2Cl)c1-c1ccc(Cl)cc1,50%,78%,–,–
COc1ccc(-c2c(C(=O)NC3CCCCC3)cnn2-c2ccc(Cl)cc2Cl)cc1,76%,64%,–,–
O=C(NC12CC3CC(CC(C3)C1)C2)c1cnn(-c2ccc(Cl)cc2Cl)c1-c1ccc(Cl)cc1,22%,72%,–,–
O=C(NC1CCCCC1)c1cnn(-c2ccc(Cl)cc2Cl)c1-c1ccc(F)cc1,18%,69%,–,–
O=C(c1cnn(-c2ccc(Cl)cc2Cl)c1-c1ccc(Cl)cc1)N1CCCCC1,45%,59%,–,–
O=C(c1cnn(-c2ccc(Cl)cc2Cl)c1-c1ccc(Cl)cc1)N1CCc2ccccc2C1,69%,58%,–,–
O=C(NC1CC1)c1cnn(-c2ccc(Cl)cc2Cl)c1-c1ccc(Br)cc1,43%,84%,–,1000 nM
O=C(c1cnn(-c2ccc(Cl)cc2Cl)c1-c1ccc(Cl)cc1)N1CCCC1,43%,49%,–,–
O=C(NN1CC2CCCC2C1)c1cnn(-c2ccc(Cl)cc2Cl)c1-c1ccc(Cl)cc1 (centres undefined),56%,86%,–,–
O=C(NC1CC1)c1cnn(-c2ccc(Cl)cc2Cl)c1-c1ccc(Cl)cc1,30%,87%,21000 nM,850 nM
O=C(NC1CCCCC1)c1cnn(-c2ccc(Cl)cc2Cl)c1-c1ccc(Cl)cc1,52%,68%,–,–
Cc1ccc(-c2c(C(=O)NC3CCCCC3)cnn2-c2ccc(Cl)cc2Cl)cc1,46%,48%,–,–
O=C(NC1CCCCCC1)c1cnn(-c2ccc(Cl)cc2Cl)c1-c1ccc(Br)cc1,60%,88%,–,1100 nM
O=C(NC1CCCC1)c1cnn(-c2ccc(Cl)cc2Cl)c1-c1ccc(Cl)cc1,61%,82%,–,–
O=C(NCCN1CCCCC1)c1cnn(-c2ccc(Cl)cc2Cl)c1-c1ccc(Cl)cc1,14%,39%,–,–
O=C(NC1CCCCC1)c1cnn(-c2ccc(Cl)cc2Cl)c1-c1ccc(Br)cc1,44%,81%,–,–
O=C(NC1CC1)c1cnn(-c2ccc(Cl)cc2Cl)c1-c1ccc(F)cc1,7%,62%,–,–

# Results, then the molecule that gave them:
Activity (Cannabinoid receptor 2 [1]),Activity (Cannabinoid receptor 1 [2]),Ki (Cannabinoid receptor 2 [3]),Ki (Cannabinoid receptor 1 [4]),Compound
64%,75%,–,–,O=C(NN1CCCCCC1)c1cnn(-c2ccc(Cl)cc2Cl)c1-c1ccc(Cl)cc1
59%,64%,–,–,O=C(NC1CCCCC1)c1cnn(-c2ccc(Cl)cc2Cl)c1-c1ccc(I)cc1
-12%,67%,30000 nM,2600 nM,CN1CCN(NC(=O)c2cnn(-c3ccc(Cl)cc3Cl)c2-c2ccc(Br)cc2)CC1
-23%,61%,–,16000 nM,CN1CCN(NC(=O)c2cnn(-c3ccc(Cl)cc3Cl)c2-c2ccc(Cl)cc2)CC1
60%,91%,–,210 nM,O=C(NC1CC1)c1cnn(-c2ccc(Cl)cc2Cl)c1-c1ccc(I)cc1
27%,29%,–,–,Cc1ccc(-c2c(C(=O)NN3CCCCC3)cnn2-c2ccc(Cl)cc2Cl)cc1
7%,43%,–,–,O=C(NN1CCCCC1)c1cnn(-c2ccc(Cl)cc2Cl)c1-c1ccc(F)cc1
-9%,30%,–,–,O=C(NN1CCOCC1)c1cnn(-c2ccc(Cl)cc2Cl)c1-c1ccc(F)cc1
37%,79%,–,–,O=C(NN1CCCCC1)c1cnn(-c2ccc(Cl)cc2Cl)c1-c1ccc(Cl)cc1
12%,65%,–,–,O=C(NN1CCOCC1)c1cnn(-c2ccc(Cl)cc2Cl)c1-c1ccc(Cl)cc1
42%,78%,–,–,CN1CCN(NC(=O)c2cnn(-c3ccc(Cl)cc3Cl)c2-c2ccc(I)cc2)CC1
84%,94%,1900 nM,1300 nM,O=C(NN1CCCCC1)c1cnn(-c2ccc(Cl)cc2Cl)c1-c1ccc(I)cc1
61%,90%,–,1100 nM,O=C(NC1CCCCCC1)c1cnn(-c2ccc(Cl)cc2Cl)c1-c1ccc(I)cc1
70%,58%,–,–,COc1ccc(-c2c(C(=O)NN3CCCCC3)cnn2-c2ccc(Cl)cc2Cl)cc1
55%,74%,–,–,O=C(NN1CCCCC1)c1cnn(-c2ccc(Cl)cc2Cl)c1-c1ccc(Br)cc1
